{"source": "ChEMBL document CHEMBL5724801", "about": "“EUbOPEN Chemogenomics Library - Multiplex” (2024)", "test_system": "HEK-293T", "assay": "Multiplex assay against HEK293T", "type": "toxicity, cell-based", "conditions": "human", "procedure,_shortened": "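Cells were classed with CellPathfinder machine-learning gating, first as Hoechst high-intensity objects or normal cells, then (normal cells) as healthy, pyknosed or fragmented nuclei, and finally (pyknosed cells) as mitotic or apoptotic. Staining of live cells at seeding used Hoechst33342, BioTracker Green Microtubule Cytoskeleton Dye, MitoTracker Red and Annexin V Alexa Fluor 680, with imaging on a CQ1 microscope at 37°C and 5% CO2 after compound addition. Tubulin, mitochondrial-mass and membrane-permeability phenotypes are per cents of healthy-nucleus cells.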", "key": {"[1]": {"conditions": "12 h, 1 µM, compound concentration 1 uM"}, "[2]": {"conditions": "12 h, 10 µM, compound concentration 10 uM"}, "[3]": {"conditions": "24 h, 1 µM, compound concentration 1 uM"}, "[4]": {"conditions": "24 h, 10 µM, compound concentration 10 uM"}, "[5]": {"conditions": "48 h, 1 µM, compound concentration 1 uM"}, "[6]": {"conditions": "48 h, 10 µM, compound concentration 10 uM"}}, "note": "Where “and” joins values, the source holds several entries; their conditions need not be identical. Equal entries are not always repeated.", "data": [{"smiles": "CN(C)C(=O)Cn1cc(-c2ccc(-c3cncc4ccccc34)cc2)cn1", "values": [{"measurement": "Population Apoptotic (%)", "setting": "[1]", "result": "52% and 40%"}, {"measurement": "Population Fragmented Nuclei (%)", "setting": "[1]", "result": "5% and 4%"}, {"measurement": "Population Healthy Nuclei (%)", "setting": "[1]", "result": "81% and 80%"}, {"measurement": "Population Hoechst High Intensity Objects (%)", "setting": "[1]", "result": "7% and 2%"}, {"measurement": "Population Membrane Permeable-Phenotype (%)", "setting": "[1]", "result": 0, "unit": "%"}, {"measurement": "Population Mitochondria Different-Phenotype (%)", "setting": "[1]", "result": "50% and 58%"}, {"measurement": "Population Mitotic Cells (%)", "setting": "[1]", "result": "47% and 59%"}, {"measurement": "Population Normal (%)", "setting": "[1]", "result": "92% and 97%"}, {"measurement": "Population Pyknosed Nuclei (%)", "setting": "[1]", "result": "12% and 14%"}, {"measurement": "Population Tubulin-Different-Phenotype (%)", "setting": "[1]", "result": "35% and 23%"}, {"measurement": "Total Cell Count", "setting": "[1]", "result": "411 and 337"}, {"measurement": "Population Apoptotic (%)", "setting": "[2]", "result": "48% and 69%"}, {"measurement": "Population Fragmented Nuclei (%)", "setting": "[2]", "result": 8, "unit": "%"}, {"measurement": "Population Healthy Nuclei (%)", "setting": "[2]", "result": "73% and 76%"}, {"measurement": "Population Membrane Permeable-Phenotype (%)", "setting": "[2]", "result": 0, "unit": "%"}, {"measurement": "Population Mitochondria Different-Phenotype (%)", "setting": "[2]", "result": "65% and 69%"}, {"measurement": "Population Mitotic Cells (%)", "setting": "[2]", "result": "51% and 30%"}, {"measurement": "Population Normal (%)", "setting": "[2]", "result": "93% and 80%"}, {"measurement": "Population Pyknosed Nuclei (%)", "setting": "[2]", "result": "17% and 15%"}, {"measurement": "Population Tubulin-Different-Phenotype (%)", "setting": "[2]", "result": "47% and 43%"}, {"measurement": "Total Cell Count", "setting": "[2]", "result": "264 and 321"}, {"measurement": "Population Apoptotic (%)", "setting": "[3]", "result": "47% and 40%"}, {"measurement": "Population Fragmented Nuclei (%)", "setting": "[3]", "result": "10% and 6%"}, {"measurement": "Population Healthy Nuclei (%)", "setting": "[3]", "result": "79% and 82%"}, {"measurement": "Population Hoechst High Intensity Objects (%)", "setting": "[3]", "result": "6% and 7%"}, {"measurement": "Population Membrane Permeable-Phenotype (%)", "setting": "[3]", "result": 0, "unit": "%"}, {"measurement": "Population Mitochondria Different-Phenotype (%)", "setting": "[3]", "result": "38% and 45%"}, {"measurement": "Population Mitotic Cells (%)", "setting": "[3]", "result": "52% and 60%"}, {"measurement": "Population Normal (%)", "setting": "[3]", "result": "93% and 92%"}, {"measurement": "Population Pyknosed Nuclei (%)", "setting": "[3]", "result": 10, "unit": "%"}, {"measurement": "Population Tubulin-Different-Phenotype (%)", "setting": "[3]", "result": "24% and 23%"}, {"measurement": "Total Cell Count", "setting": "[3]", "result": "498 and 355"}, {"measurement": "Population Apoptotic (%)", "setting": "[4]", "result": "48% and 45%"}, {"measurement": "Population Fragmented Nuclei (%)", "setting": "[4]", "result": "9% and 10%"}, {"measurement": "Population Healthy Nuclei (%)", "setting": "[4]", "result": 75, "unit": "%"}, {"measurement": "Population Hoechst High Intensity Objects (%)", "setting": "[4]", "result": "6% and 14%"}, {"measurement": "Population Membrane Permeable-Phenotype (%)", "setting": "[4]", "result": 0, "unit": "%"}, {"measurement": "Population Mitochondria Different-Phenotype (%)", "setting": "[4]", "result": "65% and 53%"}, {"measurement": "Population Mitotic Cells (%)", "setting": "[4]", "result": "51% and 54%"}, {"measurement": "Population Normal (%)", "setting": "[4]", "result": "93% and 85%"}, {"measurement": "Population Pyknosed Nuclei (%)", "setting": "[4]", "result": "14% and 13%"}, {"measurement": "Population Tubulin-Different-Phenotype (%)", "setting": "[4]", "result": "44% and 30%"}, {"measurement": "Total Cell Count", "setting": "[4]", "result": "283 and 362"}, {"measurement": "Population Apoptotic (%)", "setting": "[5]", "result": "35% and 60%"}, {"measurement": "Population Fragmented Nuclei (%)", "setting": "[5]", "result": "19% and 11%"}, {"measurement": "Population Healthy Nuclei (%)", "setting": "[5]", "result": "74% and 82%"}, {"measurement": "Population Hoechst High Intensity Objects (%)", "setting": "[5]", "result": "8% and 5%"}, {"measurement": "Population Membrane Permeable-Phenotype (%)", "setting": "[5]", "result": "1% and 0%"}, {"measurement": "Population Mitochondria Different-Phenotype (%)", "setting": "[5]", "result": "40% and 32%"}, {"measurement": "Population Mitotic Cells (%)", "setting": "[5]", "result": "64% and 39%"}, {"measurement": "Population Normal (%)", "setting": "[5]", "result": "91% and 94%"}, {"measurement": "Population Pyknosed Nuclei (%)", "setting": "[5]", "result": "6% and 5%"}, {"measurement": "Population Tubulin-Different-Phenotype (%)", "setting": "[5]", "result": "25% and 17%"}, {"measurement": "Total Cell Count", "setting": "[5]", "result": "554 and 430"}, {"measurement": "Population Apoptotic (%)", "setting": "[6]", "result": "66% and 59%"}, {"measurement": "Population Fragmented Nuclei (%)", "setting": "[6]", "result": 23, "unit": "%"}, {"measurement": "Population Healthy Nuclei (%)", "setting": "[6]", "result": "63% and 70%"}, {"measurement": "Population Hoechst High Intensity Objects (%)", "setting": "[6]", "result": "11% and 8%"}, {"measurement": "Population Membrane Permeable-Phenotype (%)", "setting": "[6]", "result": 0, "unit": "%"}, {"measurement": "Population Mitochondria Different-Phenotype (%)", "setting": "[6]", "result": "56% and 43%"}, {"measurement": "Population Mitotic Cells (%)", "setting": "[6]", "result": "33% and 40%"}, {"measurement": "Population Normal (%)", "setting": "[6]", "result": "88% and 91%"}, {"measurement": "Population Pyknosed Nuclei (%)", "setting": "[6]", "result": "12% and 6%"}, {"measurement": "Population Tubulin-Different-Phenotype (%)", "setting": "[6]", "result": "30% and 23%"}, {"measurement": "Total Cell Count", "setting": "[6]", "result": "379 and 429"}]}]}
